# Results taken from ChEMBL document CHEMBL1156477, “Small-molecule-mediated rescue of protein function by an inducible proteolytic shunt” (Proc Natl Acad Sci U S A, 2007).
# The source made the active and inactive calls. The calls are words filed in the database; no cut-off is given here.
# Tested on: SYF
# Assay: Effect on proliferation of mouse SYF cells expressing FRB3-ubiquitin-C-v-src construct at 100 nM after 24 hsr by MTT assay
# Format: functional, cell-based
# Method in brief: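 SYF cells (DMEM/10% FBS, 37°C, 5% CO2) transfected via FuGENE-6 with construct 1 plus v-Src cleavage construct; after 24 h expression, trypsinized, ~1 × 10^4 cells replated with rapamycin (100 nM) or DMSO; MTT proliferation assay performed after a further 24 h.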
compound,measurement,value
CO[C@H]1C[C@@H]2CC[C@@H](C)[C@@](O)(O2)C(=O)C(=O)N2CCCC[C@H]2C(=O)O[C@H]([C@H](C)C[C@@H]2CC[C@@H](O)[C@H](OC)C2)CC(=O)[C@H](C)/C=C(\C)[C@@H](O)[C@@H](OC)C(=O)[C@H](C)C[C@H](C)/C=C/C=C/C=C/1C,Activity,Active
